Active and inactive are the calls of the source. No cut-off for these calls is given here.
What was measured:
[1] = biological target: Mitogen-activated protein kinase 1 (Homo sapiens) (UniProt P28482); test: Induction of ERK2 phosphorylation at Tyr204 residues in UV-irradiated human TIG3 cells using 50 mJ/cm2 of UV radiations followed by compound addition by immuno fluorescence staining based analysis
Summary of the method: (§1)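 TIG-3 fibroblasts (DMEM, 10% FBS, 37 °C) stressed with H2O2 (500 μM, 2 h) or UV (50 mJ/cm2), then recovered in compound-supplemented medium. Cells fixed in chilled absolute methanol and immunostained for the marker. Images taken by fluorescence microscopy and staining intensity quantified. Triplicate experiments.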

[2] = biological target: RAC-alpha serine/threonine-protein kinase (Homo sapiens) (UniProt P31749); test: Induction of Akt phosphorylation at Ser473 residues in H2O2 treated human TIG3 cells at 0.6 uM pretreated with H2O2 for 2 hrs followed by compound addition by immunoblot analysis
Summary of the method: (§2)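 TIG-3 cells stressed with H2O2 (500 μM, 2 h), then recovered in medium containing 0.3 or 0.6 μM compound. Lysed in NP40 buffer; 10−20 μg protein immunoblotted for pAkt Ser473, p-p38 Thr180/Tyr182, p-p44/42 Thr202/Tyr204, β-catenin, survivin, Bcl-2 or full-length PARP-1. Triplicate experiments.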

[3] = biological target: Mitogen-activated protein kinase 1 (Homo sapiens) (UniProt P28482); test: Induction of ERK2 phosphorylation at Tyr204 residues in H2O2 treated human TIG3 cells pretreated with H2O2 for 2 hrs followed by compound addition by immuno fluorescence staining based analysis; summary of the method: as §1
TIG-3 [4] = test: Cytoprotective activity against UV irradiation-induced stress in human TIG3 cells assessed as increase in cell survival irradiated with 50 mJ/cm2 of UV radiations followed by compound addition measured after 2 days by crystal violet staining based assay; assay type: functional
TIG-3 [5] = test: Cytoprotective activity against H2O2-induced oxidative stress in human TIG3 cells assessed as decrease in protein disulfide isomerase expression level at 0.6 uM pretreated with H2O2 for 2 hrs followed by compound addition by immuno fluorescence staining based analysis; assay type: functional, cell-based; summary of the method: as §1
TIG-3 [6] = test: Induction of oxidative stress in human TIG3 cells assessed as increase in GADD45alpha mRNA levels by RT-PCR analysis; assay type: cell-based
Summary of the method: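 Total RNA from treated TIG-3 cells; cDNA from 2 μg RNA; PCR 95 °C 10 min, 30 cycles (95 °C 45 s, 58 °C 1 min, 72 °C 45 s), 72 °C 10 min; products on 0.8% agarose, band densitometry; three independent experiments.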

TIG-3 [7] = test: Effect on p53 expression level in human TIG3 cells at 0.3 to 3 uM by immunoblot analysis; assay type: cell-based; details: tig-3, 3 µM
Summary of the method: (§3)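 TIG-3 cells treated with compound, lysed in NP40 buffer (centrifuged 20 min, 4 °C); 10−20 μg protein immunoblotted for indicated proteins; band quantitation from three independent experiments, Student's t or Mann−Whitney test.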

[8] = biological target: Mitogen-activated protein kinase 3 (Homo sapiens) (UniProt P27361); test: Induction of ERK1 phosphorylation at Thr202 residues in H2O2 treated human TIG3 cells pretreated with H2O2 for 2 hrs followed by compound addition by immuno fluorescence staining based analysis; summary of the method: as §1
[9] = biological target: Mitogen-activated protein kinase 3 (Homo sapiens) (UniProt P27361); test: Induction of ERK1 phosphorylation at Thr202 residues in UV-irradiated human TIG3 cells using 50 mJ/cm2 of UV radiations followed by compound addition by immuno fluorescence staining based analysis; summary of the method: as §1
TIG-3 [10] = test: Cytotoxicity against human TIG3 cells assessed as induction of morphological changes at 0.3 to 1.5 uM after 48 hrs by phase contrast microscopy; assay type: cell-based; details: tig-3, 48 h
Summary of the method: (§4)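 Phase-contrast microscopy of morphology of control and treated normal human TIG-3 fibroblasts.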

TIG-3 [11] = test: Cytoprotective activity against H2O2-induced oxidative stress in human TIG3 cells assessed as decrease in phosphorylated ATM level at 0.6 uM pretreated with H2O2 for 2 hrs followed by compound addition by immuno fluorescence staining based analysis; assay type: functional, cell-based; summary of the method: as §1
TIG-3 [12] = test: Cytoprotective activity against doxorubicin-induced stress in human TIG3 cells assessed as increase in cell survival pretreated with doxorubicin for 24 hrs followed by compound addition measured after 2 days by crystal violet staining based assay; assay type: functional
TIG-3 [13] = test: Cytoprotective activity against UV irradiation-induced stress in human TIG3 cells assessed as decrease in CARF level irradiated with 50 mJ/cm2 of UV radiations followed by compound addition by immuno fluorescence staining based assay; assay type: functional, cell-based
TIG-3 [14] = test: Cytotoxicity against human TIG3 cells assessed as cell death at 0.6 uM; assay type: cell-based; details: tig-3, 0.6 µM; summary of the method: as §4
TIG-3 [15] = test: Cytoprotective activity against H2O2-induced oxidative stress in human TIG3 cells assessed as decrease in 53BP1 level at 0.6 uM pretreated with H2O2 for 2 hrs followed by compound addition by immuno fluorescence staining based analysis; assay type: functional, cell-based; summary of the method: as §1
[16] = biological target: Kelch-like ECH-associated protein 1 (Homo sapiens, UniProt Q14145); test: Activation of keap1 in human TIG3 cells assessed as Nrf2 nuclear accumulation at 0.6 uM by immuno staining analysis; assay type: cell-based
Summary of the method: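 Methanol-fixed (chilled absolute methanol) TIG-3 fibroblasts treated with Wi-A or 3βmWi-A; immunofluorescence staining with antibodies, imaged by epifluorescence microscopy; signal quantitated from three independent experiments.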

TIG-3 [17] = test: Cytoprotective activity against UV irradiation-induced stress in human TIG3 cells assessed as increase in cell survival at 3 uM irradiated with 50 mJ/cm2 of UV radiations followed by compound addition measured after 72 hrs by crystal violet staining based assay; assay type: functional
TIG-3 [18] = test: Cytotoxicity against human TIG3 cells assessed as reduction in cell viability at 1 to 10 uM after 72 hrs; assay type: cell-based; details: tig-3, 72 h
Summary of the method: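 Normal fibroblasts in DMEM/10% FBS at 37 °C given 0.15 to 50 μM compound for 48 or 72 h; viability determined; triplicate, mean ± SEM.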

TIG-3 [19] = test: Effect on p21 WAF1 expression level in human TIG3 cells at 0.3 to 3 uM by immunoblot analysis; assay type: ADME, cell-based; details: tig-3, 3 µM; summary of the method: as §3
Homo sapiens = species on record: Homo sapiens; test: Induction of AKT/p38/p44 MAPK-mediated survivin expression level in H2O2 treated human TIG3 cells at 0.6 uM pretreated with H2O2 for 2 hrs followed by compound addition by immunoblot analysis; summary of the method: as §2

Mitogen-activated protein kinase 3 (Homo sapiens), sequence (P27361 whole entry): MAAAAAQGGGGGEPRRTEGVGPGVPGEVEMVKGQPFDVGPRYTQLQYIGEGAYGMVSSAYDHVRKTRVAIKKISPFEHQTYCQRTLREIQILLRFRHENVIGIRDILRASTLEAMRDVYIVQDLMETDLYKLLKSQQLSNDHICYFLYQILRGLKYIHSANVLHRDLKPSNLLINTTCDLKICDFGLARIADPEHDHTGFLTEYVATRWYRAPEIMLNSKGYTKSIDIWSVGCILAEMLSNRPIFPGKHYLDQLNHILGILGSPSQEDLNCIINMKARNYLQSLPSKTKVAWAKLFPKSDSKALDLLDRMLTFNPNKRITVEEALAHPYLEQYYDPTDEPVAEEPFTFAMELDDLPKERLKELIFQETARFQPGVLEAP
Mitogen-activated protein kinase 1 (Homo sapiens), sequence (P28482 whole entry): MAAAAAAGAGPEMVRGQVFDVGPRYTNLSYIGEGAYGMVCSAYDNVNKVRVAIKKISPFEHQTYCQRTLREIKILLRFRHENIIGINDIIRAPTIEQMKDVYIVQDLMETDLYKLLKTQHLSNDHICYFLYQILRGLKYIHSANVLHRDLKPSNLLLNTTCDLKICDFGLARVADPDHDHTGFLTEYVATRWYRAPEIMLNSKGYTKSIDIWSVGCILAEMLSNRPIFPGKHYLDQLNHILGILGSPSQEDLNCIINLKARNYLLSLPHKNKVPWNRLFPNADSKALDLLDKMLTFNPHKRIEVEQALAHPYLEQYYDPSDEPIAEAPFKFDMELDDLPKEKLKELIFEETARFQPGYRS
RAC-alpha serine/threonine-protein kinase (Homo sapiens), sequence (P31749 whole entry): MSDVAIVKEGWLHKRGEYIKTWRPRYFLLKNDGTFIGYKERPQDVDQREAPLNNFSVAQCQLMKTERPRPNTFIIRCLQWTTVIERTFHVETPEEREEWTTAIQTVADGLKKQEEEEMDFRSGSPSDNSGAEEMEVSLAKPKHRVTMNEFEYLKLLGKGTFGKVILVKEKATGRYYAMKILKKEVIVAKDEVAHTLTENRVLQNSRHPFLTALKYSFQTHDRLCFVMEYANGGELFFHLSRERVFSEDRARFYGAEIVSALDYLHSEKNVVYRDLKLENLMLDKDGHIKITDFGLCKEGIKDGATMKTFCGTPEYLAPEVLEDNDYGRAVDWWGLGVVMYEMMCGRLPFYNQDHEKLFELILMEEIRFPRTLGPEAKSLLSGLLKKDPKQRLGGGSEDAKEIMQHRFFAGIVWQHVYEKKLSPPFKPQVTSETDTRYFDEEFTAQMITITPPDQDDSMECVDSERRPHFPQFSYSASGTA
Kelch-like ECH-associated protein 1, sequence (Q14145 whole entry): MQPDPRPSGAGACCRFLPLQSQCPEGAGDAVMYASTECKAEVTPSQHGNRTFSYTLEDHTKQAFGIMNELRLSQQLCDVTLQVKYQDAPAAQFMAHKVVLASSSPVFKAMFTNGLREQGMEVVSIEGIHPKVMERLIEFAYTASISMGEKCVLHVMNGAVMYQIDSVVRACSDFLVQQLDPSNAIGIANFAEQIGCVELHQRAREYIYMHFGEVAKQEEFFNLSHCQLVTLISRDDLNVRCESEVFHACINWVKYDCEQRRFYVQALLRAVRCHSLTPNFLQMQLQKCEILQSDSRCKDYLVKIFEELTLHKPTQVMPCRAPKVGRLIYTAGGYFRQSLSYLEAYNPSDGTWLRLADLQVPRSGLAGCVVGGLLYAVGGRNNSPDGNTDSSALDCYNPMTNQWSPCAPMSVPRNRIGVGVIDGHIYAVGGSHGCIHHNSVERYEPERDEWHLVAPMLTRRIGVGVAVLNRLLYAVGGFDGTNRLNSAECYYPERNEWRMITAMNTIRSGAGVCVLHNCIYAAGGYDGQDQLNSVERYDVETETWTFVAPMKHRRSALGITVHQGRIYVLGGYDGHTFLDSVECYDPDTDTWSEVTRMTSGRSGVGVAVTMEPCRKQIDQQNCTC

CO[C@H]1CC(=O)[C@]2(C)[C@H]3CC[C@]4(C)[C@@H]([C@H](C)[C@H]5CC(C)=C(CO)C(=O)O5)CC[C@H]4[C@@H]3C[C@H]3O[C@]32[C@H]1O
Activity [1]: Active | Activity [2]: Active | Activity [3]: Active | Activity (TIG-3 [4]): Dose-dependent effect | Activity (TIG-3 [5]): Active | Activity (TIG-3 [6]): Non-Toxic | Activity (TIG-3 [7]): Non-Toxic | Activity [8]: Active | Activity [9]: Active | Activity (TIG-3 [10]): Non-Toxic | Activity (TIG-3 [11]): Active | Activity (TIG-3 [12]): Dose-dependent effect | Activity (TIG-3 [13]): Active | Activity (TIG-3 [14]): Non-Toxic | Activity (TIG-3 [15]): Active | Activity [16]: Not Active | Activity (TIG-3 [17]): Active | Activity (TIG-3 [18]): Non-Toxic | Activity (TIG-3 [19]): Non-Toxic | Activity (Homo sapiens): Active
